Test results: ChEMBL document CHEMBL1121400, “Quantitative structure--activity correlations of rifamycins as inhibitors of viral RNA-directed DNA polymerase and mammalian alpha and beta DNA polymerases” (J Med Chem, 1980)
pIC50: −log10 of the molar value. Each block holds one compound with its values, some of them ahead of it.

Assays:
[1] = Partition coefficient (logP); conditions: octanol/water
[2] = Ability to inhibit mouse alpha DNA polymerase
How it was run: (§1)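 Enzyme in 50% glycerol, 1 mM dithiothreitol, 0.5 M KCl and 50 mM Tris-HCl pH 7.5 was premixed with inhibitor in 100% Me2SO and held on ice 10 min. Cocktail (MnCl2, KCl, NaF, BSA, [3H]dGTP, poly(2'-O-methylcytidylic acid)·d(pG)12-18) was then added. Incubation was 45 min at 37 °C.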

[3] = molecular target: DNA polymerase beta (Mus musculus, UniProt Q8K409); experiment: Ability to inhibit mouse beta DNA polymerase; conditions: for pIC50: read-out: IC50; how it was run: as §1
[4] = molecular target: Gag-Pol polyprotein (Woolly monkey sarcoma virus, UniProt P03359); experiment: Ability to inhibit simian sarcoma virus reverse transcriptase; conditions: read-out: IC50
How it was run: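 Purified SSV-1 RNA-dependent DNA polymerase from 71 AP1 culture fluids, in 20% glycerol, 1 mM dithiothreitol, 1 mg/mL BSA and 50 mM Tris-HCl pH 7.5, was held 10 min on ice with inhibitor in Me2SO. Mn2+/[3H]dGTP cocktail with poly(2'-O-methylcytidylic acid)·d(pG)12-18 template was added, then 45 min at 37 °C. Background-corrected triplicate dose series; the 50% inhibition concentration was extrapolated.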

Sequence of Gag-Pol polyprotein (P03359 642-1310 limits assumed): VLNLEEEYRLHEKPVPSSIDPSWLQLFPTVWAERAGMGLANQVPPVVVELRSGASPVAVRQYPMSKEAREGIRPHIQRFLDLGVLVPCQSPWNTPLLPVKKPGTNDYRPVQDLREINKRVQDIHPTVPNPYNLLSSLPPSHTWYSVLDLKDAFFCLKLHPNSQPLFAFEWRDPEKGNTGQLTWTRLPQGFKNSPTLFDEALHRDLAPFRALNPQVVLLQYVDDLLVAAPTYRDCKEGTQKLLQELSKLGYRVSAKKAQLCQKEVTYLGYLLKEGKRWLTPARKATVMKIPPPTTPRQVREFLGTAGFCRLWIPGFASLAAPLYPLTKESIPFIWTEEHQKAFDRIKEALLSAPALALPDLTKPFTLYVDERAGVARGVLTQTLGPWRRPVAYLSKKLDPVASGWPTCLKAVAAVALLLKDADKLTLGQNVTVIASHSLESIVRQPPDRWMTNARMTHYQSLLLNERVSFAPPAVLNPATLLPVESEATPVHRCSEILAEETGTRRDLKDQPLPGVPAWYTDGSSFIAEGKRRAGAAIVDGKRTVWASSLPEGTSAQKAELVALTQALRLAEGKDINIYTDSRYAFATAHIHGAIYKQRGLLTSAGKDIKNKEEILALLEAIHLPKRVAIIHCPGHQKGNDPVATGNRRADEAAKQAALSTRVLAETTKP

- logP [1]: 4.65
Compound: COC1/C=C/OC2(C)Oc3c(C)c(O)c4c(O)c(c(/C=N/N5CCCCCCCCCCCC5)cc4c3C2=O)NC(=O)/C(C)=C\C=C\C(C)C(O)C(C)C(O)C(C)C(OC(C)=O)C1C (stereo in doubt; 30)

- logP ([1]; logP): 3.6
Compound: CCCCCCCCN(CCCCCCCC)/N=C/c1cc2c3c4c(C)c(O)c2c(O)c1NC(=O)/C(C)=C\C=C\C(C)C(O)C(C)C(O)C(C)C(OC(C)=O)C(C)C(OC)/C=C/OC(C)(O4)C3=O (stereo in doubt; 35)

- logP ([1]; logP): 4.75
- IC50 [2]: 0.000024 M l-1
- pIC50 [3]: 4.72
- pIC50 [4]: 5.48
Compound: COC1/C=C/OC2(C)Oc3c(C)c(O)c4c(O)c(c(/C=N/N5CCCCCCCCCCCC5)cc4c3C2=O)NC(=O)/C(C)=C\C=C\C(C)C(O)C(C)C(O)C(C)C(OC(C)=O)C1C (stereo in doubt; 17)

- logP ([1]; logP): -0.29
Compound: NN1CCNCC1

- logP ([1]; logP): 3.45
Compound: COC1/C=C/OC2(C)Oc3c(C)c(O)c4c(O)c(c(/C=N/N5CCCCCCCC5)cc4c3C2=O)NC(=O)/C(C)=C\C=C\C(C)C(O)C(C)C(O)C(C)C(OC(C)=O)C1C (stereo not drawn)

- logP [1]: 3.62
- IC50 [2]: 0.000024 M l-1
- pIC50 [3]: 5.13
- pIC50 [4]: 5.49
Compound: CCCCCCCCN(CCCCCCCC)/N=C/c1cc2c3c4c(C)c(O)c2c(O)c1NC(=O)/C(C)=C\C=C\C(C)C(O)C(C)C(O)C(C)C(OC(C)=O)C(C)C(OC)/C=C/OC(C)(O4)C3=O (stereo in doubt; 8)

- logP ([1]; logP): 3.66
Compound: CCCCN(CCCC)/N=C/c1cc2c3c4c(C)c(O)c2c(O)c1NC(=O)/C(C)=C\C=C\C(C)C(O)C(C)C(O)C(C)C(OC(C)=O)C(C)C(OC)/C=C/OC(C)(O4)C3=O (stereo not drawn)

- logP ([1]; logP): 6.3
Compound: COC1/C=C/OC2(C)Oc3c(C)c(O)c4c(O)c(c(/C=N/N5C(C)CC(Cc6ccccc6)CC5C)cc4c3C2=O)NC(=O)/C(C)=C\C=C\C(C)C(O)C(C)C(O)C(C)C(OC(C)=O)C1C (stereo not drawn)

Continued, compound first:

Compound: COC1/C=C/OC2(C)Oc3c(C)c(O)c4c(O)c(c(/C=N/N5CCCCCCC5)cc4c3C2=O)NC(=O)/C(C)=C\C=C\C(C)C(O)C(C)C(O)C(C)C(OC(C)=O)C1C (stereo not drawn)
- logP ([1]; logP): 3.1

Compound: COC1/C=C/OC2(C)Oc3c(C)c(O)c4c(O)c(c(/C=N/N5CCCCCCCCCCCCCCC5)cc4c3C2=O)NC(=O)/C(C)=C\C=C\C(C)C(O)C(C)C(O)C(C)C(OC(C)=O)C1C (stereo in doubt; 18)
- logP ([1]; logP): 6.05
- IC50 [2]: 0.000025 M l-1
- pIC50 [3]: 4.66
- pIC50 [4]: 5.19

Compound: CCCCCCN(CCCCCC)/N=C/c1cc2c3c4c(C)c(O)c2c(O)c1NC(=O)/C(C)=C\C=C\C(C)C(O)C(C)C(O)C(C)C(OC(C)=O)C(C)C(OC)/C=C/OC(C)(O4)C3=O (stereo not drawn)
- logP ([1]; logP): 3.51

Compound: COC1/C=C/OC2(C)Oc3c(C)c(O)c4c(O)c(c(/C=N/N5CCN(Cc6ccccc6)CC5)cc4c3C2=O)NC(=O)/C(C)=C\C=C\C(C)C(O)C(C)C(O)C(C)C(OC(C)=O)C1C (stereo not drawn)
- logP ([1]; logP): 3.36

Compound: COC1/C=C/OC2(C)Oc3c(C)c(O)c4c(O)c(c(/C=N/N5CCCCC5)cc4c3C2=O)NC(=O)/C(C)=C\C=C\C(C)C(O)C(C)C(O)C(C)C(OC(C)=O)C1C (stereo not drawn)
- logP ([1]; logP): 2.35

Compound: COC1/C=C/OC2(C)Oc3c(C)c(O)c4c(O)c(c(/C=N/N5CCCCCCCCCCCCCCC5)cc4c3C2=O)NC(=O)/C(C)=C\C=C\C(C)C(O)C(C)C(O)C(C)C(OC(C)=O)C1C (stereo in doubt; 31)
- logP [1]: 5.55

Compound: COC1/C=C/OC2(C)Oc3c(C)c(O)c4c(O)c(c(/C=N/N5CCCCCC5)cc4c3C2=O)NC(=O)/C(C)=C\C=C\C(C)C(O)C(C)C(O)C(C)C(OC(C)=O)C1C (stereo not drawn)
- logP ([1]; logP): 2.75

Compound: COC1/C=C/OC2(C)Oc3c(C)c(O)c4c(O)c(c(/C=N/N5CCN(C)CC5)cc4c3C2=O)NC(=O)/C(C)=C\C=C\C(C)C(O)C(C)C(O)C(C)C(OC(C)=O)C1C (stereo not drawn)
- IC50 [2]: 0.00034 M l-1
- IC50 [3]: 0.00015 M l-1
- pIC50 [4]: 4.38

Compound: COC1/C=C/OC2(C)Oc3c(C)c(O)c4c(O)c(c(/C=N/N5CCNCC5)cc4c3C2=O)NC(=O)/C(C)=C\C=C\C(C)C(O)C(C)C(O)C(C)C(OC(C)=O)C1C (stereo not drawn)
- logP ([1]; logP): 1.12
